The values that follow come from ChEMBL document CHEMBL1140127, “Enantiomeric propanolamines as selective N-methyl-D-aspartate 2B receptor antagonists” (J Med Chem, 2008).

In general, IC50 refers to the concentration that gives 50% inhibition. The term inhibition denotes the drop in the measured response relative to a control, in per cent.

Activity calls are given as the source filed them.

For series [1], the target named is Glutamate receptor ionotropic, kainate 2 (Rattus norvegicus) (UniProt P42260). Nature of the series: Inhibition of rat recombinant GluR6/KA1 expressed in Xenopus oocytes assessed as inhibition of AMPA-induced evoked current at 3 uM by two electrode voltage clamp method. It counts as cell-based. The following applies: Oocyte. The procedure, abridged:
(§1)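 Xenopus oocytes injected with 5–10 ng rat receptor cRNA and kept in Barth's solution at 18 °C. Two-electrode voltage clamp at −40 mV and 23 °C, 2–7 days after injection, in 90 NaCl/1 KCl/10 HEPES/0.5 BaCl2 mM at pH 7.3 or 7.6. Agonists: 50 μM kainate for GluR3, GluR4 and GluR2/3; 3 nM domoate for GluR6; 100 μM AMPA for GluR6/KA1. Current expressed as % of control; paired t test.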
In general terms: In two-electrode clamp one electrode senses voltage and the other passes current.

The subject of series [2] is Rattus norvegicus. Put plainly: Anticonvulsant activity in Sprague-Dawley rat assessed as inhibition of electroshock-induced tonic hind limb extension at 30 mg/kg, ip administered 30 mins before electroshock. Also noted: dose 30 mg/kg. The following applies: Hindlimb. It counts as functional, organism-based. The procedure, abridged: (§2)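 Male Sprague–Dawley rats, 100–125 g, with 1% lidocaine dropped into each conjunctiva before maximal electroshock. Compound given ip in DMSO 30 min before the stimulus. Tested on three consecutive days: untreated on days 1 and 3, compound on day 2. Duration of tonic hind limb extension scored visually. Vehicle served as negative control and carbamazepine 60 mg/kg as positive control. ANOVA with Bonferroni post hoc test.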

Series [3] addresses Sodium-dependent noradrenaline transporter (Homo sapiens, UniProt P23975). Nature of the series: Binding affinity to norepinephrine transporter.
The target in series [4] is Glutamate receptor 4 (Rattus norvegicus) (UniProt P19493). Put plainly: Inhibition of rat recombinant GluR4 expressed in Xenopus oocytes assessed as inhibition of kainate-induced evoked current at 3 uM by two electrode voltage clamp method. It counts as cell-based. As to conditions: Oocyte. The procedure, abridged: as §1
The test system of the next series is Neuron. Put plainly: Inhibition of tetrodotoxin-sensitive voltage-gated sodium current in E17 Sprague-Dawley rat neurons at 3 uM at holding potential of […] by whole cell patch clamp method. In kind it is functional. For orientation: In patch-clamp work, channel activity is measured electrically.
The test system of series [5] is Mus musculus. Nature of the series: Plasma concentration in C57BL/6 mouse at 30 mg/kg, ip. It counts as ADME, organism-based. Also noted: dose 30 mg/kg, route intraperitoneal. The following applies: in vivo.
Series [6] has as its target Adrenergic receptor alpha-2 (Rattus norvegicus, UniProt P22086+P19328+P22909). Nature of the series: Binding affinity to alpha2 adrenergic receptor in rat brain. In kind it is tissue-based.
The next series has as its system Plasma. Nature of the series: Half life in rat plasma at 30 mg/kg, ip by LC-MS/MS analysis. In kind it is ADME, organism-based. Also noted: dose 30 mg/kg, route intraperitoneal. As to conditions: in vivo. In outline: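 Fasted rats (n = 3 per dose) given 30 mg/kg ip in 2% dimethyl acetamide/98% 5% hydroxypropyl cyclodextrin. Plasma sampled at several time points up to 240 min and extracted with 5 volumes of cold acetonitrile. Parent compound measured by LC-MS/MS (MRM) against a standard curve to give plasma t1/2.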

Series [7] can be described thus: Inhibition of L-type calcium channel.
The nature of series [8]: Ratio of drug level in rat brain to plasma by LC-MS/MS analysis. In kind it is ADME. In outline:
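Rats (n = 3 per dose) received a 4 mg/kg single iv bolus via the tail vein or 30 mg/kg ip, in 2% dimethyl acetamide/98% 5% 2-hydroxypropyl cyclodextrin, after an overnight fast. Plasma was taken at 5–240 min. Brain was homogenized in 50 mM phosphate buffer. Samples were extracted with 5 volumes of cold acetonitrile and read by LC-MS/MS (MRM) against a standard curve.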

Series [9] can be described thus: Protein binding in human plasma. It counts as ADME, cell-free. As to conditions: read-out: PPB (converted).
For series [10], the species on record is Mus musculus. The following applies: 3 uM.
Series [11] relates to Mus musculus. Nature of the series: Effect on motor coordination in mouse at 30 mg/kg, ip administered 20 mins prior to test after 5 days by rotarod test. In kind it is ADME, organism-based. Also on record: dose 30 mg/kg, route intraperitoneal. The following applies: in vivo, 120 h. The procedure, abridged:
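Accelerating rotorod: mice held 10 s at 5 rpm, then accelerated from 5 to 35 rpm over 5 min; latency to fall recorded by light sensor. Four trials per day for 5 days, 25 min between trials. On day 5, mice were randomized and given a 5 mL/kg ip injection in 25% DMSO/75% saline 20 min before the first trial. Operator blinded; ANOVA with Dunnett's post hoc test.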
In general terms: In the rotarod test animals must keep their balance on a rotating rod.

Series [12] concerns the target Glutamate NMDA receptor; Grin1/Grin2a (Rattus norvegicus) (UniProt P35439+Q00959). Nature of the series: Inhibition of rat recombinant NR1/NR2A receptor expressed in Xenopus oocytes assessed as inhibition of glutamate and glycine-induced evoked current at 3uM by two electrode voltage clamp method. It counts as cell-based. The following applies: Oocyte.
The subject of series [13] is Mus musculus. Nature of the series: Neuroprotective effect against middle cerebral artery occlusion-induced transient focal ischemia in C57BL/6 mouse at 30 mg/kg, ip administered 30 mins before occlusion. It counts as functional. The following applies: route intraperitoneal. In outline:
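Male C57BL/6 mice, 3–5 months, under 2% isoflurane at 37 °C. Left MCA occluded with an intraluminal suture for 30 min, confirmed by laser Doppler flow below 20%. Injection ip (10 mL/kg) given 30 min before occlusion. After 24 h, brains cut into 2 mm sections and stained with 2% TTC; infarct volume thresholded and edema-corrected. Operator blinded; Mann–Whitney test.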

The target in series [14] is Glutamate NMDA receptor; Grin1/Grin2c (Rattus norvegicus) (UniProt P35439+Q00961). Put plainly: Inhibition of rat recombinant NR1/NR2C receptor expressed in Xenopus oocytes assessed as inhibition of glutamate and glycine-induced evoked current at 3uM by two electrode voltage clamp method. As to conditions: Oocyte. It counts as cell-based.
In the next series the test system is Brain. Put plainly: Drug level in rat brain at 30 mg/kg, ip by LC-MS/MS analysis. It counts as ADME, organism-based. Also on record: dose 30 mg/kg, route intraperitoneal. The procedure, abridged:
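Rats, n = 3 per dose, given 30 mg/kg ip in 2% dimethyl acetamide/98% 5% 2-hydroxypropyl cyclodextrin after overnight fasting. Brain weighed and homogenized on ice in 50 mM phosphate buffer. Homogenate extracted with 5 volumes of cold acetonitrile, then centrifuged. Parent compound quantified by LC-MS/MS in MRM mode against a standard curve.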

The nature of series [15]: Inhibition of sodium channel. In outline: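 Rat cortical neurons cultured from E17 embryos and recorded at 5–10 days by whole-cell patch clamp at 23 °C. Holding −60 mV with 100 ms steps, in the presence of bicuculline, CNQX and DL-APV. Tetrodotoxin-sensitive Na+ current measured at −10 mV; mean compared by paired t test.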
A short description of series [16]: Inhibition of N-type calcium channel.
Series [17] concerns the target Glutamate NMDA receptor; GRIN1/GRIN2B (Homo sapiens) (UniProt Q05586+Q13224). Nature of the series: Inhibition of human NR1/NR2B receptor.
The target of series [18] is Glutamate receptor ionotropic, kainate 2 (Rattus norvegicus) (UniProt P42260). Put plainly: Inhibition of rat recombinant GluR6 expressed in Xenopus oocytes assessed as inhibition of domoate-induced evoked current at 3 uM by two electrode voltage clamp method. In kind it is cell-based. The following applies: Oocyte. In outline:
as §1

Series [19] relates to Rattus norvegicus. Put plainly: Anticonvulsant activity in Sprague-Dawley rat assessed as inhibition of electroshock-induced tonic hind limb extension at 100 mg/kg, ip administered 30 mins before electroshock. Also on record: dose 100 mg/kg. In kind it is functional, organism-based. The following applies: Hindlimb. In outline:
as §2

Glutamate receptor ionotropic, kainate 2 (Rattus norvegicus), sequence (P42260 whole entry): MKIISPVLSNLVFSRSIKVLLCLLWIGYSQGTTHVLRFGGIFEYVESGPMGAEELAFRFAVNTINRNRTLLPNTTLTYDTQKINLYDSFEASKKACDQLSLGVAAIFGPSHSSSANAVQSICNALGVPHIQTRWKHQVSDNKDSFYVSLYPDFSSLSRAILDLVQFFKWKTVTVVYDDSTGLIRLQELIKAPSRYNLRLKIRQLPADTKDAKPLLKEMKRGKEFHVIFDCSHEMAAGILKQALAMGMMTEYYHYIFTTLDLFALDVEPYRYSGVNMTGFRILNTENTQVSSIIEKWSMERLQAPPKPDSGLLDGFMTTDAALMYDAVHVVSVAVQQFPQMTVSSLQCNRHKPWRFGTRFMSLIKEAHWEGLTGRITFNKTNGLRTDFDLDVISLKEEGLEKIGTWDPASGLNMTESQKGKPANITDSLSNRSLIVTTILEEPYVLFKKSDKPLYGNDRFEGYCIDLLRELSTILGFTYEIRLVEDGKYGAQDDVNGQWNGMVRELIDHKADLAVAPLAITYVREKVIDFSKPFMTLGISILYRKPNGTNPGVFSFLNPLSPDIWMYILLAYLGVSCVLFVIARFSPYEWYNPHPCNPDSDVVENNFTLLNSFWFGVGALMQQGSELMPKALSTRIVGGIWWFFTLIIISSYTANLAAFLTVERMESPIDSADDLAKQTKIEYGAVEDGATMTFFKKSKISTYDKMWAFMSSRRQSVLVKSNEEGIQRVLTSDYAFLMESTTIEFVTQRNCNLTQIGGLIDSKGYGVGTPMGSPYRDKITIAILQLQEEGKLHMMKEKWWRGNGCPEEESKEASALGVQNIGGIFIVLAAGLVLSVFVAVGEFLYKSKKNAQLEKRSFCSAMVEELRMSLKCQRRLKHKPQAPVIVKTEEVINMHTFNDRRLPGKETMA
Sodium-dependent noradrenaline transporter, sequence (P23975 whole entry): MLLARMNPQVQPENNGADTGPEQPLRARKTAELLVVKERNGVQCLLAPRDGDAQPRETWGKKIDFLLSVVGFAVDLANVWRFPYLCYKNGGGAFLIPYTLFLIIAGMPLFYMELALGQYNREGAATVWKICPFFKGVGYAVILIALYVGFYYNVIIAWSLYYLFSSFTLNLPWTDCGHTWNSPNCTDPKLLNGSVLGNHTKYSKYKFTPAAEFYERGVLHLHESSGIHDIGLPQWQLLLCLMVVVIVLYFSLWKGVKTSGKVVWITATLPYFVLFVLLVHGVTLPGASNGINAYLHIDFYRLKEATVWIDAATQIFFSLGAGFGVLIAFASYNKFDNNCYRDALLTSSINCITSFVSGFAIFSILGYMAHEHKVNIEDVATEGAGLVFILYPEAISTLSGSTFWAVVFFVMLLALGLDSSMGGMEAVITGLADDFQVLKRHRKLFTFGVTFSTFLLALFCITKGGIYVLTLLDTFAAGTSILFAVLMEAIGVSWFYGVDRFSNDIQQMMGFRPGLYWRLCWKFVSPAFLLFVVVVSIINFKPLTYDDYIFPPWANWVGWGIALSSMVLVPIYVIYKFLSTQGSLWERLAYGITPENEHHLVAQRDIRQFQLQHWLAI
Glutamate receptor 4 (Rattus norvegicus), sequence (P19493 whole entry): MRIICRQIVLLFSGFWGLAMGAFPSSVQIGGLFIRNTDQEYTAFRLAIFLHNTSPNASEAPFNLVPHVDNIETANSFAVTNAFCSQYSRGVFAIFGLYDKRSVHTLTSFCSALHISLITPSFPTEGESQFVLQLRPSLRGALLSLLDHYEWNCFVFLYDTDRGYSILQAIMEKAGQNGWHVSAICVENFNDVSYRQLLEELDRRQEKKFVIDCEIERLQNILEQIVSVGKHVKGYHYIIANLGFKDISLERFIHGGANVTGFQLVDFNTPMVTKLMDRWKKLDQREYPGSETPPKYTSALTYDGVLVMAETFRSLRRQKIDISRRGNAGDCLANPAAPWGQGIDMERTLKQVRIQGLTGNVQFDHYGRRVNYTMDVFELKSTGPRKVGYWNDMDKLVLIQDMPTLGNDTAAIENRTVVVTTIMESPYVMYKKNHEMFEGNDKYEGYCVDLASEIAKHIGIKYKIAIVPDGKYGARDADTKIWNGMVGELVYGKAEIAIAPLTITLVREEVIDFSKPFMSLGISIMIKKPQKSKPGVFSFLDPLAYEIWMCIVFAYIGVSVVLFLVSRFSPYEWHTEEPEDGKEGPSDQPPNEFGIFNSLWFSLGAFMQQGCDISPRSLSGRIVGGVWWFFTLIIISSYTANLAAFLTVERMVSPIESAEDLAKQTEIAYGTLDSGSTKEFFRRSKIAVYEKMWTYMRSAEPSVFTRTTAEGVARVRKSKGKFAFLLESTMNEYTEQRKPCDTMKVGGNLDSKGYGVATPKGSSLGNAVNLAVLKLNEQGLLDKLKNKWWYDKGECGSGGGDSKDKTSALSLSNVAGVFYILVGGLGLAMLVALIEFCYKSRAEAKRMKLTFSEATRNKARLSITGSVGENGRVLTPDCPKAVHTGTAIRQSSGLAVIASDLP

With `CS(=O)(=O)Nc1ccc(OC[C@@H](O)CNCCc2ccc(Cl)c(Cl)c2)cc1`, the outcome (in [1]; in the series on Rattus norvegicus [2]; in series [4]; in series [12]; in series [14]; in series [18]) was inactive. Also, the IC50 is 0.5 µM in [3]; above 3 µM in [6]; above 5 µM in series [7]; above 5 µM in series [15]; above 5 µM in [16]. Further, the Activity in the series with Neuron was 1.27 nanoampere; in the series on Mus musculus [11] it was “Non-toxic”; in the series on Mus musculus [13] it was above 30%; in series [17], 53 nM. The concentration with Mus musculus [5] was 1000 nM; with Brain, 170 nM. The t1/2 with Plasma was 1.1 h. In series [8], the Ratio is reported as below 0.05. The fraction unbound in [9] is 0.02. For the same compound, in the series listed under Mus musculus [10], the inhibition is 102%. Besides, the outcome in the series on Rattus norvegicus [19] was Active.
